# Experimental data reported in ChEMBL document CHEMBL1137637, “Quinuclidine derivatives as potential antiparasitics” (Antimicrob Agents Chemother, 2007).
# Assays:
# [1] = tested on: Leishmania amazonensis; experiment: Inhibition of sterol biosynthesis in Leishmania mexicana amazonensis promastigotes assessed as reduction in endogenous 5-dehydro episterol level at 0.3 uM after 96 hrs by gas-liquid chromatography; assay type: functional; set-up: scale not given: the % may be the effect or the level left
# How it was run: (§1)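 Promastigotes grown in liver infusion-tryptose medium with lactalbumin and 10% fetal calf serum at 26°C, static; drug added at 0.5 × 10⁷ to 1 × 10⁷ cells/ml and cells exposed for 96 h. Total lipids extracted; neutral lipids separated from polar lipids by silicic acid column chromatography; free sterols quantified by capillary gas-liquid chromatography and mass spectrometry as mass % of total sterols.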
# [2] = tested on: Leishmania amazonensis; experiment: Inhibition of sterol biosynthesis in Leishmania mexicana amazonensis promastigotes assessed as reduction in exogenous cholesterol level at 0.3 uM after 96 hrs by gas-liquid chromatography; assay type: functional; set-up: scale not given: the % may be the effect or the level left; how it was run: as §1
# [3] = tested on: Leishmania amazonensis; experiment: Inhibition of sterol biosynthesis in Leishmania mexicana amazonensis promastigotes assessed as reduction in endogenous episterol level at 0.1 uM after 96 hrs by gas-liquid chromatography; assay type: functional; set-up: scale not given: the % may be the effect or the level left
# How it was run: (§2)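 L. mexicana promastigotes exposed to compound for 96 h. Total lipids extracted and neutral sterols separated from polar lipids by silicic acid column chromatography. Sterols analysed by TLC and by quantitative capillary gas-liquid chromatography with mass spectrometry. Composition expressed as mass % of free sterols, compared with untreated control.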
# [4] = tested on: Leishmania amazonensis; experiment: Inhibition of sterol biosynthesis in Leishmania mexicana amazonensis promastigotes assessed as reduction in endogenous 5-dehydro episterol level at 0.1 uM after 96 hrs by gas-liquid chromatography; assay type: functional; set-up: scale not given: the % may be the effect or the level left; how it was run: as §2
# [5] = tested on: Leishmania amazonensis; experiment: Inhibition of sterol biosynthesis in Leishmania mexicana amazonensis promastigotes assessed as reduction in exogenous cholesterol level at 0.1 uM after 96 hrs by gas-liquid chromatography; assay type: functional; set-up: scale not given: the % may be the effect or the level left; how it was run: as §2
# [6] = target: T1, Farnesyltransferase, putative (Leishmania major, UniProt Q4Q5W4); experiment: Inhibition of Leishmania major recombinant squalene synthase expressed in Escherichia coli by liquid scintillation counter
# T1 sequence (Q4Q5W4 whole entry): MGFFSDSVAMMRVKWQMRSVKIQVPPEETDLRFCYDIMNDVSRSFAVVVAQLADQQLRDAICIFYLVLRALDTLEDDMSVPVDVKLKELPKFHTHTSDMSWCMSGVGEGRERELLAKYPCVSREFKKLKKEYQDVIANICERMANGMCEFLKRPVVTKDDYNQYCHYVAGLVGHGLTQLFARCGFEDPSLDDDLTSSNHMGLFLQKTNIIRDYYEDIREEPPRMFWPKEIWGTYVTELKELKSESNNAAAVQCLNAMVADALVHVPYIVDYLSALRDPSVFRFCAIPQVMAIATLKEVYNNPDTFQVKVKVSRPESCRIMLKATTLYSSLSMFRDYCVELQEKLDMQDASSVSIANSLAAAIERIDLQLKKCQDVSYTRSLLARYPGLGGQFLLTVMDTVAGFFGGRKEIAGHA
# How it was run: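 Soluble E. coli extract expressing L. major SQS truncated by 16 N-terminal and 40 C-terminal residues. Buffer: 50 mM phosphate pH 7.4, 20 mM MgCl2, 5 mM CHAPS, 1% Tween 80, 10 mM DTT, BSA, 0.25 mM NADPH, and a glucose-6-phosphate/G6PDH regenerating system. Substrate 0.5 μM radiolabelled farnesyl pyrophosphate. Squalene band counted by scintillation. IC50 from hyperbolic plot of five concentrations in duplicate, usually run twice.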
# [7] = target: T2, Squalene synthase (Homo sapiens, UniProt P37268); experiment: Inhibition of human recombinant squalene synthase expressed in Escherichia coli BL21(DE3 pLysS) by liquid scintillation counter
# T2 sequence (P37268 whole entry): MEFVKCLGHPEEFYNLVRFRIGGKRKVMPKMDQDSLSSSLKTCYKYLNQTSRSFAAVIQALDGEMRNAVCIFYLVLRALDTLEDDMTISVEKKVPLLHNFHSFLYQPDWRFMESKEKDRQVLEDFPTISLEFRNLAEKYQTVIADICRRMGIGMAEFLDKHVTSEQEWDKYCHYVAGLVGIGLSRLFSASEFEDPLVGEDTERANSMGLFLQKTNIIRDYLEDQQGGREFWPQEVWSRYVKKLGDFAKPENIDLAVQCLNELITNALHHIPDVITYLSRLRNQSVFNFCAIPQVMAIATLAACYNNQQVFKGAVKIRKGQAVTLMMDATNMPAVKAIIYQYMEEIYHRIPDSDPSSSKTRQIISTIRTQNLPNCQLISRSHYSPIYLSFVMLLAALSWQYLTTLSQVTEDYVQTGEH
# How it was run: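 Human SQS in extracts of E. coli BL21(DE3 pLysS) carrying pHSS16, assayed under the same conditions as the L. major enzyme. Buffer: phosphate pH 7.4, MgCl2, CHAPS, Tween 80, DTT, BSA, and NADPH with a regenerating system. Substrate 0.5 μM radiolabelled farnesyl pyrophosphate. Squalene band radioactivity counted by scintillation.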
# [8] = tested on: Leishmania amazonensis; experiment: Antileishmanial activity against Leishmania mexicana amazonensis promastigotes by trypan blue exclusion method; assay type: functional, organism-based
# How it was run: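 L. mexicana amazonensis promastigotes cultured in liver infusion-tryptose medium with lactalbumin and 10% FCS at 26°C, unagitated. Cultures started at 2 × 10⁶ cells/ml and drug added at 0.5–1 × 10⁷ cells/ml. Density counted by electronic particle counter and hemocytometer. Viability by trypan blue exclusion. Triplicate growth experiments.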
# [9] = tested on: Leishmania donovani; experiment: Antileishmanial activity against Leishmania donovani MHOM/ET/67/L82 axenic amastigotes after 72 hrs by resazurin assay; assay type: functional, organism-based; settings: MHOM/ET/67/L82, 72 h
# How it was run: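 L. donovani MHOM/ET/67/L82 amastigotes grown axenically at 37°C in synthetic minimal medium at pH 5.4 with 10% heat-inactivated FBS under 5% CO2. 1 × 10⁵ amastigotes per well with seven threefold dilutions, 30 to 0.041 μg/ml. After 72 h, resazurin added for 2–4 h more. Fluorescence read at ex 536/em 588 nm. IC50 taken from sigmoidal curve. Run in duplicate, with an independent repeat for actives.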
# [10] = tested on: L6; experiment: Cytotoxicity against rat L6 cells after 72 hrs by resazurin assay; assay type: cell-based; settings: L6, 72 h
# How it was run: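 L-6 cells seeded at 4 × 10⁴ cells/ml in RPMI 1640 with 10% FBS and 2 mM L-glutamine. After 24 h, medium replaced with serial drug dilution and incubated for 72 h at 37°C in 5% CO2. Resazurin added for 2–4 h, fluorescence read at ex 536/em 588 nm. IC50 from sigmoidal curve. Duplicate, with an independent repeat for actives.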
# [11] = tested on: Trypanosoma cruzi; experiment: Antitrypanosomal activity against trypomastigotes of Trypanosoma cruzi Tulahuen C2C4 containing lacZ gene in rat L6 cells after 4 days by chlorophenol red-beta-D-galactopyranoside/Nonidet assay; assay type: functional, organism-based; settings: Tulahuen C2C4, L6, 96 h
# How it was run: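 L-6 rat myoblasts seeded at 2,000 cells/well in RPMI 1640 with 10% FBS and 2 mM L-glutamine. After 24 h, 5,000 T. cruzi Tulahuen C2C4 lacZ trypomastigotes added with serial drug dilution. Incubated at 37°C in 5% CO2 for 4 days. CPRG/Nonidet substrate added and colour read at 540 nm after 2–4 h. IC50 from sigmoidal curve. Duplicate determinations.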
# [12] = tested on: Trypanosoma brucei rhodesiense; experiment: Trypanocidal activity against Trypanosoma brucei rhodesiense STIB 900 bloodstream form after 72 hrs by resazurin assay; assay type: functional, organism-based; settings: STIB 900, 72 h
# How it was run: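 T. b. rhodesiense STIB 900 bloodstream forms in MEM with 2-mercaptoethanol and 15% heat-inactivated horse serum, with serial drug dilutions. Incubated 72 h at 37°C in 5% CO2. Resazurin added for 2–4 h more, fluorescence read at ex 536/em 588 nm. IC50 from sigmoidal curve. Duplicate, with an independent repeat for actives.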
# [13] = tested on: Plasmodium falciparum; experiment: Antiplasmodial activity after 48 hrs against chloroquine and pyrimethamine-resistant Plasmodium falciparum K1 in human erythrocytes by [3H]hypoxanthine uptake; assay type: functional, organism-based
# How it was run: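 P. falciparum K1 in human red cells in RPMI 1640 with 5% Albumax, exposed to serial drug dilutions. Incubated 48 h at 37°C under reduced oxygen, then 0.5 μCi [³H]hypoxanthine per well for 24 h more. Cells harvested onto glass-fibre filters and counted by scintillation. Result expressed as % of untreated control, with IC50 from sigmoidal curve. Duplicate, plus an independent repeat for actives.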
# [14] = tested on: Leishmania amazonensis; experiment: Inhibition of sterol biosynthesis in Leishmania mexicana amazonensis promastigotes assessed as reduction in endogenous episterol level at 0.3 uM after 96 hrs by gas-liquid chromatography; assay type: functional; set-up: scale not given: the % may be the effect or the level left; how it was run: as §1
# [15] = tested on: Leishmania amazonensis; experiment: Inhibition of sterol biosynthesis in Leishmania mexicana amazonensis promastigotes assessed as reduction in exogenous cholesterol level at 3 uM after 96 hrs by gas-liquid chromatography; assay type: functional; set-up: scale not given: the % may be the effect or the level left; how it was run: as §2
# [16] = tested on: Leishmania amazonensis; experiment: Inhibition of sterol biosynthesis in Leishmania mexicana amazonensis promastigotes assessed as reduction in endogenous 5-dehydro episterol level at 3 uM after 96 hrs by gas-liquid chromatography; assay type: functional; set-up: scale not given: the % may be the effect or the level left; how it was run: as §2
# [17] = tested on: Leishmania amazonensis; experiment: Inhibition of sterol biosynthesis in Leishmania mexicana amazonensis promastigotes assessed as reduction in endogenous episterol level at 3 uM after 96 hrs by gas-liquid chromatography; assay type: functional; set-up: scale not given: the % may be the effect or the level left; how it was run: as §2
# [18] = tested on: Leishmania amazonensis; experiment: Inhibition of sterol biosynthesis in Leishmania mexicana amazonensis promastigotes assessed as reduction in exogenous cholesterol level at 10 uM after 96 hrs by gas-liquid chromatography; assay type: functional; set-up: scale not given: the % may be the effect or the level left; how it was run: as §2
# [19] = tested on: Leishmania amazonensis; experiment: Inhibition of sterol biosynthesis in Leishmania mexicana amazonensis promastigotes assessed as reduction in endogenous 5-dehydro episterol level at 10 uM after 96 hrs by gas-liquid chromatography; assay type: functional; set-up: scale not given: the % may be the effect or the level left; how it was run: as §2
# [20] = tested on: Leishmania amazonensis; experiment: Inhibition of sterol biosynthesis in Leishmania mexicana amazonensis promastigotes assessed as reduction in endogenous episterol level at 10 uM after 96 hrs by gas-liquid chromatography; assay type: functional; set-up: scale not given: the % may be the effect or the level left; how it was run: as §2
# [21] = tested on: Leishmania amazonensis; experiment: Inhibition of sterol biosynthesis in Leishmania mexicana amazonensis promastigotes assessed as reduction in endogenous cholesta-5,7,24-trien-3beta-ol level at 3 uM after 96 hrs by gas-liquid chromatography; assay type: functional; set-up: scale not given: the % may be the effect or the level left; how it was run: as §2
# [22] = tested on: Leishmania amazonensis; experiment: Inhibition of sterol biosynthesis in Leishmania mexicana amazonensis promastigotes assessed as reduction in endogenous cholesta-5,7,24-trien-3beta-ol level at 1 uM after 96 hrs by gas-liquid chromatography; assay type: functional; set-up: scale not given: the % may be the effect or the level left; how it was run: as §2
# [23] = tested on: Leishmania amazonensis; experiment: Inhibition of sterol biosynthesis in Leishmania mexicana amazonensis promastigotes assessed as reduction in exogenous cholesterol level at 1 uM after 96 hrs by gas-liquid chromatography; assay type: functional; set-up: scale not given: the % may be the effect or the level left; how it was run: as §2
# [24] = tested on: Leishmania amazonensis; experiment: Inhibition of sterol biosynthesis in Leishmania mexicana amazonensis promastigotes assessed as reduction in endogenous 5-dehydro episterol level at 1 uM after 96 hrs by gas-liquid chromatography; assay type: functional; set-up: scale not given: the % may be the effect or the level left; how it was run: as §2
# [25] = tested on: Leishmania amazonensis; experiment: Inhibition of sterol biosynthesis in Leishmania mexicana amazonensis promastigotes assessed as reduction in endogenous episterol level at 1 uM after 96 hrs by gas-liquid chromatography; assay type: functional; set-up: scale not given: the % may be the effect or the level left; how it was run: as §2
# [26] = tested on: Leishmania amazonensis; experiment: Inhibition of sterol biosynthesis in Leishmania mexicana amazonensis promastigotes assessed as reduction in endogenous cholesta-7,24-dien-3beta-ol level at 1 uM after 96 hrs by gas-liquid chromatography; assay type: functional; set-up: scale not given: the % may be the effect or the level left; how it was run: as §2
# [27] = tested on: Leishmania amazonensis; experiment: Inhibition of sterol biosynthesis in Leishmania mexicana amazonensis promastigotes assessed as reduction in endogenous cholesta-7,24-dien-3beta-ol level at 3 uM after 96 hrs by gas-liquid chromatography; assay type: functional; set-up: scale not given: the % may be the effect or the level left; how it was run: as §2
SMILES,IC50 [6],IC50 [7],MIC [8],IC50 [9],IC50 [10],IC50 [11],IC50 [12],IC50 [13],Activity [15],Activity [16],Activity [17],Activity [18],other results
C1=C(c2ccc(OCc3ccccc3)cc2)C2CCN1CC2,0.1 µM,0.25 µM,0.3 µM,1.1 µM,47.2 µM,3.1 µM,1.1 µM,4.8 µM,,,,,Activity [1]: 24.2%; Activity [2]: 52.9%; Activity [3]: 15.4%; Activity [4]: 53%; Activity [5]: 31.6%; Activity [14]: 22.9%
CCOC(=O)Cc1ccc(C#CC2(O)CN3CCC2CC3)cc1 (stereo unspecified),0.97 µM,0.66 µM,10 µM,17.3 µM,> 287 µM,25.6 µM,258 µM,10 µM,28.4%,48.6%,23%,62.3%,Activity [19]: 18.9%; Activity [20]: 18.8%
OC[C@@H]1CC2CCN1C[C@@H]2C#Cc1ccc(-c2ccccc2)cc1 (stereo partly specified),> 1 µM,,3 µM,18.5 µM,10.7 µM,5.6 µM,1.2 µM,0.6 µM,25.2%,33.7%,9.3%,>99%,Activity [21]: 24.8%; Activity [22]: 41.7%; Activity [23]: 10.3%; Activity [24]: 36.4%; Activity [25]: 4.4%; Activity [26]: 7.2%; Activity [27]: 7%
